Experiment [1] concerns the target T1, Human immunodeficiency virus type 1 integrase (Human immunodeficiency virus 1, UniProt Q7ZJM1). Put plainly: Inhibition of strand transfer catalytic activity HIV1 integrase. A digest of the protocol: (§1)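 Wild-type HIV-1 IN (200 nM final) preincubated with inhibitor for 30 min at 30 °C. Buffer: 25 mM MOPS pH 7.2, 7.5 mM MnCl2, 50 mM NaCl, 10% DMSO, BSA and reducing agents. Reactions were quenched with formamide dye. IC50 was taken from log concentration versus percent inhibition.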

For experiment [2], the target named is T1, Human immunodeficiency virus type 1 integrase. Kind of experiment: Inhibition of 3'-processing catalytic activity HIV1 integrase. A digest of the protocol: as §1
In another experiment the test system is CEM-SS. Kind of experiment: Cytotoxicity against human T cell line CEM-SS. The experiment is classed as functional. A digest of the protocol: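 Uninfected CEM-SS cells were exposed to serial compound dilutions on the same plate as the antiviral test, at 37 °C with 5% CO2 for 6 days. Viability was measured by XTT (0.2 mg/mL, 4 h) absorbance at 450 nm.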

Experiment [3] deals with Human immunodeficiency virus 1. Put plainly: Antiviral activity in human T cell line CEM-SS infected with HIV1. The experiment is classed as functional, organism-based. In outline:
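CEM-SS cells at 5×10^3/well were infected with HIV-1 RF (MOI 0.3), and serial compound dilutions were added immediately. Cells were kept at 37 °C with 5% CO2 for 6 days. Viability was read by XTT (0.2 mg/mL, 4 h) absorbance at 450 nm.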

T1 sequence (Q7ZJM1 whole entry): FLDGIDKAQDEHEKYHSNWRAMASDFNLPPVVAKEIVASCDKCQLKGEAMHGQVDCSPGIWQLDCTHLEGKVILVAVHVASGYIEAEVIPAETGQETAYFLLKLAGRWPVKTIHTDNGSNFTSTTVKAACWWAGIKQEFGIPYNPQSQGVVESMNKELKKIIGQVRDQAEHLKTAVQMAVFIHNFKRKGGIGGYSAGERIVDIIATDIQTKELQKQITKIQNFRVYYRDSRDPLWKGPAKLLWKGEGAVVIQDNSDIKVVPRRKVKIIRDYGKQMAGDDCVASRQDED

As for `CC(=O)c1cc(C(=O)CC(=O)Nc2cccc([N+](=O)[O-])c2)sc1Nc1ccccc1`, the IC50 in experiment [1] was determined as 29 µM; in experiment [2] it was 97 µM.

As for `O=C(Cc1ccccc1)Nc1cc(C(=O)O)c(NC(=O)Cc2ccccc2)cc1C(=O)O`, the figures for the IC50 in experiment [1] and in experiment [2] were 7 µM and 9 µM, respectively. This compound gave a CC50 in the experiment on CEM-SS of more than 400 µM. Moreover, the EC50 in experiment [3] (Human immunodeficiency virus 1, T-cell, read-out: EC50) came out at 104 µM.

For the compound `Oc1ccccc1/C=N/CC(O)C/N=C/c1ccccc1O`, the concentration for half-maximal inhibition (IC50) in experiment [1] was determined as 61 µM; in experiment [2] it was 97 µM.

Regarding `O=C(Nc1ccc(O)c(-c2nc3cc(Cl)ccc3o2)c1)c1cccnc1`, the values for the IC50 in experiment [1] and in experiment [2] were 10 µM and 61 µM, respectively. The EC50 result in experiment [3] (t cell line) was “Not Active”.

`COc1ccc(CCNC(=O)CC(=O)N/N=C/c2ccco2)cc1OC`: the IC50 in experiment [1] is 90 µM; in experiment [2], more than 100 µM. Further, in the experiment with CEM-SS, the CC50 result is “Toxic”.

Regarding `O=C(CC1Sc2ccccc2NC1=O)Nc1cccc(C(=O)O)c1` (configuration not stated), the results for the IC50 in experiment [1] and in experiment [2] were 71 µM and 79 µM, respectively.

As to `O=C(/C=C/c1ccc(-c2ccccc2[N+](=O)[O-])o1)Nc1ccc(O)c(-c2nc3ccccc3o2)c1`, the IC50 in experiment [1] was 63 µM; in experiment [2], 23 µM.

In the case of `CCSc1nnc(N2C(=O)c3ccc(C(=O)c4ccc(C(=O)O)cc4)cc3C2=O)s1`, the half-inhibitory concentration (IC50) in experiment [1] came out at 65 µM; in experiment [2], 98 µM.

As to `O=C(O)c1cc(NC(=O)c2cccc3ccccc23)c(C(=O)O)cc1NC(=O)c1cccc2ccccc12`, the IC50 in experiment [1] was determined as 21 µM; in experiment [2] it was 28 µM.

In the case of `CCOC(=O)c1c(-c2ccccc2)csc1NC(NC(=O)c1ccco1)C(=O)c1ccc(C)cc1` (configuration not stated), the IC50 is 79 µM in experiment [1] and more than 100 µM in experiment [2].

Consider `Cc1ccc(C(=O)N/C(=C/c2ccc(-c3ccc(Cl)cc3Cl)o2)C(=O)NCCCO)cc1`, for which the IC50 is 85 µM in experiment [1] and more than 1000 µM in experiment [2].

Consider `CC(C)Cn1c(=O)c(C(=O)Nc2ccccc2S(N)(=O)=O)c(O)c2ccccc21`, for which the half-maximal inhibitory concentration (IC50) in experiment [1] is 16 µM; in experiment [2] it was 40 µM. Further, in experiment [3] (t cell line), the EC50 entry was “Not Active”.

Consider `CCOC(=O)CCc1cc(C(=O)OCC)c(CCC(=O)OCC)cc1C(=O)OCC`, for which the figures for the IC50 in experiment [1] and in experiment [2] were 94 µM and more than 100 µM, respectively.

Take `O=C(c1ccccc1)c1cc(Br)ccc1NC(=O)c1nc[nH]c1C(=O)O`: the concentration for half-maximal inhibition (IC50) in experiment [1] was 17 µM; in experiment [2], 16 µM.

With `O=C(CSc1nc(O)cc(CSc2ccc(Cl)cc2)n1)Nc1ccc(Cl)cc1Cl`, in the experiment on CEM-SS, the cytotoxic concentration (CC50) entry was “Toxic”.

As for `O=C(O)C(Cc1c[nH]c2ccccc12)NS(=O)(=O)c1ccccc1[N+](=O)[O-]` (configuration not stated), the IC50 in experiment [1] amounted to 56 µM; in experiment [2], 88 µM.

As to `COc1ccc(N(CC(=O)N/N=C/c2c(O)ccc3ccccc23)S(C)(=O)=O)cc1Cl`, the half-maximal inhibitory concentration (IC50) in experiment [1] was determined as 59 µM; in experiment [2], 95 µM.

Consider `COC(=O)c1ccc(C(=O)OC)c(NC(=O)c2ccc(C)c([N+](=O)[O-])c2)c1`, for which the IC50 in experiment [1] is more than 100 µM; in experiment [2], 92 µM.

Turning to `CC(=O)c1cc(C(=O)CC(=O)Nc2ccc([N+](=O)[O-])cc2)sc1Nc1ccccc1`, the half-inhibitory concentration (IC50) in experiment [1] stood at 28 µM; in experiment [2], 80 µM.

In the case of `COc1ccc(C(=O)Nc2ccc(O)c(-c3nc4ccccc4o3)c2)cc1[N+](=O)[O-]`, the results for the IC50 in experiment [1] and in experiment [2] were 7 µM and 6 µM, respectively.

On to `Cc1[nH]n(-c2ccccc2)c(=O)c1C(c1ccc(O)c(O)c1)c1c(C)n(C)n(-c2ccccc2)c1=O` (configuration not stated), for which the IC50 in experiment [1] came out at 31 µM; in experiment [2] it was 89 µM. In the experiment with CEM-SS, the CC50 entry was “Toxic”.

On to `COc1cc(/C=N/NC2=NC(=O)C(CC(=O)Nc3ccc(Cl)c(Cl)c3)S2)ccc1O` (configuration not stated), for which the IC50 was determined as 38 µM in experiment [1] and 89 µM in experiment [2]. Further, the CC50 entry in the experiment on CEM-SS is “Toxic”.

For `O=C(N/N=C/c1ccc(/C=N/NC(=O)c2cc(O)cc(O)c2)cc1)c1cc(O)cc(O)c1`, the concentration for half-maximal inhibition (IC50) in experiment [1] came to 56 µM; in experiment [2] it was 76 µM.

Consider `O=C(/C=C/c1ccco1)NC(=S)Nc1ccccc1O`, for which the IC50 stood at 28 µM in experiment [1] and 57 µM in experiment [2]. Also, the CC50 result in the experiment with CEM-SS is “Toxic”.

Consider `O=C(CSc1nc(CSc2ccc(Cl)cc2)cc(=O)[nH]1)Nc1ccc(Cl)cc1Cl`, for which the IC50 in experiment [1] stood at 24 µM; in experiment [2], 34 µM.

For `O=C(CSc1nc2ccccc2n1Cc1ccccc1)N/N=C/c1cc(Br)ccc1O`, the IC50 in experiment [1] came out at 51 µM; in experiment [2], 60 µM. Moreover, the cytotoxic concentration (CC50) entry with CEM-SS was “Toxic”.

For `Cc1ccc(S(=O)(=O)Nc2ccccc2/N=C/c2sc3ccccc3c2O)cc1`, the IC50 in experiment [1] is 68 µM; in experiment [2], 88 µM.

Regarding `O=C(/N=N/c1c(O)[nH]c2ccc(F)cc12)/C(=C/C=C/c1ccccc1)NC(=O)c1ccccc1`, the IC50 in experiment [1] worked out at 38 µM; in experiment [2] it was 60 µM. In the experiment on CEM-SS, the CC50 result is “Toxic”.

For `COc1ccc2oc(=O)c(-c3csc(N/N=C/c4ccccc4O)n3)cc2c1`, the IC50 in experiment [1] came to 10 µM; in experiment [2], 30 µM. Moreover, in experiment [3] (t cell line), the EC50 result was “Not Active”.

For `CC(=O)c1cc(C(=O)CC(=O)Nc2ccccc2)sc1Nc1ccccc1`, the IC50 in experiment [1] and in experiment [2] was more than 100 µM throughout.

In the case of `O=C(/C=C(\O)c1ccc(Cl)cc1)C(=O)/N=N/c1c(O)[nH]c2ccc(Br)cc12`, the IC50 in experiment [1] was 28 µM; in experiment [2], 42 µM. For the same compound, the CC50 result with CEM-SS was “Toxic”.

Take `O=C(N/N=C/c1cc(Br)ccc1O)/C(=C/C=C/c1ccccc1)NC(=O)c1ccccc1`: the IC50 in experiment [1] was found to be 23 µM; in experiment [2], 90 µM. In addition, the CC50 entry in the experiment with CEM-SS is “Toxic”.

For `Cc1ccc(C(=O)C2=C(O)C(=O)N(CCCc3c[nH]cn3)C2c2ccc(Cl)cc2)cc1` (configuration not stated), the IC50 in experiment [1] was determined as 67 µM; in experiment [2] it was 93 µM.

Regarding `O=C(/C=C/c1ccc(Cl)cc1)Nc1ccc(NC(=O)c2ccco2)cc1`, the results for the IC50 in experiment [1] and in experiment [2] were 91 µM and 90 µM, respectively.

As to `O=C(Nc1ccc(O)c(-c2nc3ccccc3o2)c1)c1cccc2ccccc12`, the results for the IC50 in experiment [1] and in experiment [2] were 6 µM and 14 µM, respectively.

The values above are taken from ChEMBL document CHEMBL1141221, “Diketo acid pharmacophore. 2. Discovery of structurally diverse inhibitors of HIV-1 integrase” (J Med Chem, 2005).
